# Reference: ChEMBL document CHEMBL5724801, “EUbOPEN Chemogenomics Library - Multiplex” (2024)
# Values joined by “and” are separate entries in the source; they are usually repeats but may differ in a detail not shown here. Identical values can stand only once.
# Tested on: HEK-293T
# Experiment: Multiplex assay against HEK293T
# Format: toxicity, cell-based
# Conditions: human
# In short: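 Live cells carried four stains from seeding: Hoechst33342, BioTracker Green Microtubule Cytoskeleton Dye, MitoTracker Red and Annexin V Alexa Fluor 680. They were imaged on a CQ1 microscope at 37°C and 5% CO2 after compound addition. Using CellPathfinder machine-learning gating, cells were split into Hoechst high-intensity objects or normal cells, normal cells into healthy, pyknosed or fragmented nuclei, and pyknosed cells into mitotic or apoptotic; tubulin, mitochondrial-mass and membrane-permeability phenotypes are per cents of healthy-nucleus cells.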
# [1] = 12 h, 1 µM, compound concentration 1 uM
# [2] = 12 h, 10 µM, compound concentration 10 uM
# [3] = 24 h, 1 µM, compound concentration 1 uM
# [4] = 24 h, 10 µM, compound concentration 10 uM
# [5] = 48 h, 1 µM, compound concentration 1 uM
# [6] = 48 h, 10 µM, compound concentration 10 uM
smiles,measurement,setting,value
COCCCN1CCC(NC(=O)c2cc(Cl)c(N)c3c2OCC3)CC1 [PRUCALOPRIDE],Population Apoptotic (%),[1],22% and 31%
same,Population Fragmented Nuclei (%),[1],10% and 4%
same,Population Healthy Nuclei (%),[1],80% and 82%
same,Population Hoechst High Intensity Objects (%),[1],8% and 7%
same,Population Membrane Permeable-Phenotype (%),[1],0%
same,Population Mitochondria Different-Phenotype (%),[1],36% and 59%
same,Population Mitotic Cells (%),[1],77% and 68%
same,Population Normal (%),[1],91% and 92%
same,Population Pyknosed Nuclei (%),[1],9% and 12%
same,Population Tubulin-Different-Phenotype (%),[1],21% and 16%
same,Total Cell Count,[1],416 and 397
same,Population Apoptotic (%),[2],37% and 56%
same,Population Fragmented Nuclei (%),[2],8% and 10%
same,Population Healthy Nuclei (%),[2],74% and 72%
same,Population Hoechst High Intensity Objects (%),[2],4% and 10%
same,Population Membrane Permeable-Phenotype (%),[2],0%
same,Population Mitochondria Different-Phenotype (%),[2],59% and 75%
same,Population Mitotic Cells (%),[2],62% and 43%
same,Population Normal (%),[2],95% and 89%
same,Population Pyknosed Nuclei (%),[2],17%
same,Population Tubulin-Different-Phenotype (%),[2],43% and 35%
same,Total Cell Count,[2],421 and 261
same,Population Apoptotic (%),[3],20% and 28%
same,Population Fragmented Nuclei (%),[3],11% and 8%
same,Population Healthy Nuclei (%),[3],78% and 84%
same,Population Hoechst High Intensity Objects (%),[3],5% and 4%
same,Population Membrane Permeable-Phenotype (%),[3],1% and 0%
same,Population Mitochondria Different-Phenotype (%),[3],18% and 39%
same,Population Mitotic Cells (%),[3],79% and 71%
same,Population Normal (%),[3],94% and 95%
same,Population Pyknosed Nuclei (%),[3],10% and 6%
same,Population Tubulin-Different-Phenotype (%),[3],14% and 10%
same,Total Cell Count,[3],590 and 546
same,Population Apoptotic (%),[4],28% and 50%
same,Population Fragmented Nuclei (%),[4],8% and 13%
same,Population Healthy Nuclei (%),[4],77% and 73%
same,Population Hoechst High Intensity Objects (%),[4],4% and 9%
same,Population Membrane Permeable-Phenotype (%),[4],0%
same,Population Mitochondria Different-Phenotype (%),[4],48% and 51%
same,Population Mitotic Cells (%),[4],71% and 50%
same,Population Normal (%),[4],95% and 90%
same,Population Pyknosed Nuclei (%),[4],13% and 12%
same,Population Tubulin-Different-Phenotype (%),[4],32% and 25%
same,Total Cell Count,[4],531 and 341
same,Population Apoptotic (%),[5],24% and 21%
same,Population Fragmented Nuclei (%),[5],15% and 11%
same,Population Healthy Nuclei (%),[5],76% and 81%
same,Population Hoechst High Intensity Objects (%),[5],2% and 1%
same,Population Membrane Permeable-Phenotype (%),[5],1% and 0%
same,Population Mitochondria Different-Phenotype (%),[5],16% and 15%
same,Population Mitotic Cells (%),[5],75% and 78%
same,Population Normal (%),[5],97% and 98%
same,Population Pyknosed Nuclei (%),[5],7% and 6%
same,Population Tubulin-Different-Phenotype (%),[5],11% and 9%
same,Total Cell Count,[5],1001 and 832
same,Population Apoptotic (%),[6],20% and 35%
same,Population Fragmented Nuclei (%),[6],16%
same,Population Healthy Nuclei (%),[6],77% and 75%
same,Population Hoechst High Intensity Objects (%),[6],1% and 3%
same,Population Membrane Permeable-Phenotype (%),[6],1% and 0%
same,Population Mitochondria Different-Phenotype (%),[6],32% and 31%
same,Population Mitotic Cells (%),[6],79% and 64%
same,Population Normal (%),[6],98% and 96%
same,Population Pyknosed Nuclei (%),[6],6% and 7%
same,Population Tubulin-Different-Phenotype (%),[6],16% and 15%
same,Total Cell Count,[6],772 and 528
c1ccc2nc(N3CCNCC3)ccc2c1 [QUIPAZINE],Population Apoptotic (%),[1],6.35% and 5.69%
same,Population Fragmented Nuclei (%),[1],1.8% and 5.66%
same,Population Healthy Nuclei (%),[1],49.61% and 16.98%
same,Population Hoechst High Intensity Objects (%),[1],0%
same,Population Membrane Permeable-Phenotype (%),[1],0.52% and 0%
same,Population Mitochondria Different-Phenotype (%),[1],33.16% and 11.11%
same,Population Mitotic Cells (%),[1],93.65% and 94.31%
same,Population Normal (%),[1],100%
same,Population Pyknosed Nuclei (%),[1],48.59% and 77.36%
same,Total Cell Count,[1],389 and 159
same,Population Apoptotic (%),[2],10.22% and 12.62%
same,Population Fragmented Nuclei (%),[2],1.36% and 2.36%
same,Population Hoechst High Intensity Objects (%),[2],0.68% and 0%
same,Population Membrane Permeable-Phenotype (%),[2],0.65% and 4.76%
same,Population Mitochondria Different-Phenotype (%),[2],23.53% and 19.05%
same,Population Mitotic Cells (%),[2],89.78% and 87.38%
same,Population Normal (%),[2],99.32% and 100%
same,Population Pyknosed Nuclei (%),[2],46.6% and 81.1%
same,Total Cell Count,[2],296 and 127
same,Population Apoptotic (%),[3],10.39% and 10%
same,Population Fragmented Nuclei (%),[3],1.31% and 1.74%
same,Population Healthy Nuclei (%),[3],73.44% and 34.3%
same,Population Hoechst High Intensity Objects (%),[3],0%
same,Population Membrane Permeable-Phenotype (%),[3],2.9% and 0%
same,Population Mitochondria Different-Phenotype (%),[3],14.29% and 11.86%
same,Population Mitotic Cells (%),[3],89.61% and 90%
same,Population Normal (%),[3],100%
same,Population Pyknosed Nuclei (%),[3],25.25% and 63.95%
same,Population Tubulin-Different-Phenotype (%),[3],16.29% and 6.78%
same,Population Apoptotic (%),[4],18.49% and 17.05%
same,Population Fragmented Nuclei (%),[4],1.63% and 1.53%
same,Population Healthy Nuclei (%),[4],74.08% and 31.3%
same,Population Hoechst High Intensity Objects (%),[4],0.41% and 0%
same,Population Membrane Permeable-Phenotype (%),[4],1.1% and 0%
same,Population Mitochondria Different-Phenotype (%),[4],15.98% and 14.63%
same,Population Mitotic Cells (%),[4],81.51% and 82.95%
same,Population Normal (%),[4],99.59% and 100%
same,Population Pyknosed Nuclei (%),[4],24.29% and 67.18%
same,Population Tubulin-Different-Phenotype (%),[4],15.98% and 9.76%
same,Population Fragmented Nuclei (%),[5],2.36% and 0.5%
same,Population Healthy Nuclei (%),[5],83.55% and 65%
same,Population Hoechst High Intensity Objects (%),[5],0.15% and 0%
same,Population Membrane Permeable-Phenotype (%),[5],6.88% and 1.54%
same,Population Mitochondria Different-Phenotype (%),[5],14.83% and 16.15%
same,Population Mitotic Cells (%),[5],95.81% and 81.16%
same,Population Normal (%),[5],99.85% and 100%
same,Population Pyknosed Nuclei (%),[5],14.09% and 34.5%
same,Population Apoptotic (%),[6],13.64% and 6.25%
same,Population Fragmented Nuclei (%),[6],3.18% and 1.42%
same,Population Healthy Nuclei (%),[6],86.82% and 64.54%
same,Population Hoechst High Intensity Objects (%),[6],0%
same,Population Membrane Permeable-Phenotype (%),[6],5.34% and 3.3%
same,Population Mitochondria Different-Phenotype (%),[6],17.59% and 12.09%
same,Population Mitotic Cells (%),[6],86.36% and 93.75%
same,Population Normal (%),[6],100%
CCC(=O)N1CCN(c2ccc(-n3c(=O)ccc4cnc5ccc(-c6cnc7ccccc7c6)cc5c43)cc2C(F)(F)F)CC1 [TORIN1],Population Apoptotic (%),[2],71% and 51%
same,Population Healthy Nuclei (%),[2],76%
same,Population Hoechst High Intensity Objects (%),[2],7%
same,Population Membrane Permeable-Phenotype (%),[2],0%
same,Population Mitochondria Different-Phenotype (%),[2],78% and 87%
same,Population Mitotic Cells (%),[2],48%
same,Population Normal (%),[2],88% and 92%
same,Population Tubulin-Different-Phenotype (%),[2],37%
same,Total Cell Count,[2],373 and 266
same,Population Apoptotic (%),[4],44%
same,Population Healthy Nuclei (%),[4],75%
same,Population Membrane Permeable-Phenotype (%),[4],0%
same,Population Mitochondria Different-Phenotype (%),[4],75% and 82%
same,Population Mitotic Cells (%),[4],46% and 55%
same,Population Normal (%),[4],86% and 77%
same,Population Tubulin-Different-Phenotype (%),[4],43% and 33%
same,Total Cell Count,[4],337 and 225
same,Population Apoptotic (%),[6],56% and 68%
same,Population Healthy Nuclei (%),[6],70% and 56%
same,Population Membrane Permeable-Phenotype (%),[6],0%
same,Population Mitochondria Different-Phenotype (%),[6],77% and 80%
same,Population Mitotic Cells (%),[6],43%
same,Population Normal (%),[6],73% and 38%
same,Population Tubulin-Different-Phenotype (%),[6],47% and 37%
same,Total Cell Count,[6],292 and 235
